Laboratory results published in ChEMBL document CHEMBL4402517, “Rational modification of Mannich base-type derivatives as novel antichagasic compounds: Synthesis, in vitro and in vivo evaluation” (Bioorg Med Chem, 2019).
Activity calls are given as the source filed them. The rule behind the calls is not given here.

Key:
Trypanosoma cruzi [1] = assay: (§1) Antitrypanosomal activity against Trypanosoma cruzi MHOM/Pe/2011/Arequipa;DTU 5 bloodstream trypomastigote infected in BALB/c mouse assessed as parasite-free adipose tissue in chronic phase at 20 mg/kg/day, po administered for 5 consecutive days starting from day 70 post infection followed by cyclophosphamide induced immunosuppression on day 80 post infection measured after day 100 post infection by PCR method relative to control; assay type: functional
Procedure, shortened: (§2)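 Female BALB/c mice (10–12 weeks, three per group) were infected i.p. with 5 × 10^5 Arequipa bloodstream trypomastigotes. Dosing was oral, 20 mg/kg/day for 5 days, as a suspension in 5% DMSO/0.5% HPMC. Cyclophosphamide 200 mg/kg i.p. was given at day 80 pi. At necropsy (day 100) tissues were tested by PCR on the splice leader region (primers TC/TC1, 300 bp). Scored as x/3 mice positive.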

Trypanosoma cruzi [2] = assay: Antitrypanosomal activity against bloodstream trypomastigote stage of Trypanosoma cruzi MHOM/Pe/2011/Arequipa; DTU 5 isolated from parasite infected BALB/c Albino mouse cardiac cells after 24 hrs by Neubauer chamber based cell counting method; assay type: functional, organism-based; conditions: DTU 5, 24 h
Procedure, shortened: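 Bloodstream trypomastigotes were taken by cardiac puncture from infected BALB/c mice and diluted in RPMI + 10% heat-inactivated FBS. At 2 × 10^6/mL they were exposed to 3.1–50.0 µM (lower where needed) for 24 h at 37 °C, 5% CO2, and counted in a Neubauer chamber. Triplicates, at least three experiments; IC50 by nonlinear regression.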

Trypanosoma cruzi [3] = assay: as §1, with “trypomastigotes” for “trypomastigote”, “stomach” for “adipose tissue”; assay type: functional; procedure, shortened: as §2
Trypanosoma cruzi [4] = assay: as §1, with “bone marrow” for “adipose tissue”; assay type: functional; procedure, shortened: as §2
[5] = Selectivity index, ratio of IC50 for African green monkey Vero cells to IC50 for Trypanosoma cruzi IRHOD/CO/2008/SN3;DTU 1; assay type: toxicity; conditions: read-out: Selectivity Index
Procedure, shortened: (§3)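 SI = Vero IC50 / epimastigote IC50. Vero cells were grown in RPMI-1640 with 10% FBS, seeded at 0.8 × 10^4 cells/well, exposed to 10.0–200.0 µM for 72 h, then given MTT for 4 h. Epimastigotes were grown in MTL with 10% FBS at 28 °C, 5 × 10^5/mL, exposed to 6.3–50 µM for 48 h, then resazurin for 24 h (570/600 nm). IC50s came from nonlinear regression.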

[6] = Toxicity in BALB/c mouse infected with Trypanosoma cruzi MHOM/Pe/2011/Arequipa;DTU 5 bloodstream trypomastigote assessed as increase in serum alanine aminotransferase level in chronic phase at 20 mg/kg/day, po administered for 5 consecutive days starting from day 70 post infection and measured at day 76 post infection relative to control; assay type: organism-based; conditions: in vivo
Procedure, shortened: (§4)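 Female BALB/c mice (10–12 weeks, 14–20 g; groups of three) were infected i.p. with 5 × 10^5 Arequipa bloodstream trypomastigotes. Dosing was oral at 20 mg/kg/day for 5 days, from day 8 pi (acute) or day 70 pi (chronic), as a 2 mg/ml suspension in 5% DMSO/0.5% HPMC; controls received vehicle. Cyclophosphamide 200 mg/kg i.p. was given at day 80 pi. Serum was collected 2 days post-treatment and at necropsy by cardiac puncture and compared with infected untreated controls.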

Vero = assay: Cytotoxicity against African green monkey Vero cells measured after 72 hrs by MTT assay; assay type: cell-based; conditions: Chlorocebus sabaeus
Procedure, shortened: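 Log-phase Vero cells (0.8 × 10^4/well) in RPMI-1640 + 10% heat-inactivated FBS at 37 °C, 5% CO2 were exposed 72 h to serial dilutions (10.0–200.0 µM; stocks in DMSO). MTT was then added for 4 h and absorbance read. Quadruplicates, three experiments; IC50 by nonlinear regression.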

Trypanosoma cruzi [7] = assay: as §1, with “heart” for “adipose tissue”; assay type: functional; procedure, shortened: as §2
[8] = Selectivity index, ratio of IC50 for African green monkey Vero cells to IC50 for Trypanosoma cruzi TINF/CH/1956/Tulahuen;DTU 6; assay type: toxicity; conditions: read-out: Selectivity Index; procedure, shortened: as §3
Trypanosoma cruzi [9] = assay: Antitrypanosomal activity against Trypanosoma cruzi MHOM/Pe/2011/Arequipa;DTU 5 epimastigote assessed as effect on glycerol excretion at IC50 after 72 hrs by H NMR method relative to control; assay type: functional, organism-based
Procedure, shortened: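 Cells were spun at 800 × g for 10 min and culture supernatants analysed by 1H NMR. Catabolite peaks were expressed as % variation versus untreated parasites.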

Trypanosoma cruzi [10] = assay: (§5) Antitrypanosomal activity against Trypanosoma cruzi MHOM/Pe/2011/Arequipa;DTU 5 bloodstream trypomastigotes infected in BALB/c mouse assessed as reduction in serum Ig-G level in chronic phase at 20 mg/kg/day, po administered for 5 consecutive days starting from day 70 post infection followed by cyclophosphamide induced immunosuppression on day 80 post infection and measured at day 100 post infection by ELISA; assay type: functional, organism-based
Procedure, shortened: (§6)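 Sera came from infected BALB/c mice (three per group) dosed orally at 20 mg/kg/day for 5 days. Sampling points: 2 days after treatment, the day before immunosuppression (acute only) and necropsy day. Anti-T. cruzi IgG was measured by indirect ELISA using parasite Fe-SOD as antigen, read as OD at 492 nm.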

[11] = Toxicity in BALB/c mouse infected with Trypanosoma cruzi MHOM/Pe/2011/Arequipa;DTU 5 bloodstream trypomastigote assessed as decrease in serum creatine kinase muscle to brain ratio level in acute phase at 20 mg/kg/day, po administered for 5 consecutive days starting from day 8 post infection and measured at day 14 post infection by biochemical analysis relative to control; assay type: organism-based; design: scale not given: the % may be the effect or the level left; conditions: in vivo; procedure, shortened: as §4
Trypanosoma cruzi [12] = assay: as §1, with “parasitemia reactivation” for “parasite-free adipose tissue”, “infection” for “infection measured after day 100 post infection”, “Neubauer chamber” for “PCR method”; assay type: functional
Procedure, shortened: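 Female BALB/c mice (three per group) were infected i.p. with 5 × 10^5 Arequipa bloodstream trypomastigotes and treated orally at 20 mg/kg/day for 5 days (vehicle 5% DMSO/0.5% HPMC). Once parasitemia was undetectable (day 80 pi), cyclophosphamide 200 mg/kg was given i.p. Bloodstream parasites were then counted to give % reactivation versus untreated controls.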

Trypanosoma cruzi [13] = assay: as §5, with “acute” for “chronic”, “8” for “70 post infection followed by cyclophosphamide induced immunosuppression on day 80”, “14” for “100”; assay type: functional, organism-based; procedure, shortened: as §6
Trypanosoma cruzi [14] = assay: Antitrypanosomal activity against Trypanosoma cruzi TINF/CH/1956/Tulahuen;DTU 6 amastigote forms measured after 72 hrs by Giemsa staining based assay; assay type: functional, organism-based; conditions: TINF/CH/1956/Tulahuen;DTU 6, 72 h
Procedure, shortened: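 Vero cells (1 × 10^4/well, on coverslips) left to adhere 24 h at 37 °C, 5% CO2, then infected with trypomastigotes at MOI 10:1 for 24 h. Free parasites were removed by three PBS washes. Compounds at 3.1, 6.25, 12.5, 25 and 50 µM were incubated 72 h, and amastigotes were counted after Giemsa staining. Triplicates, two separate experiments; IC50 by nonlinear regression.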

Trypanosoma cruzi [15] = assay: as §1, with “oesophagus” for “adipose tissue”, “acute” for “chronic”, “8” for “70”; assay type: functional; procedure, shortened: as §2
Trypanosoma cruzi [16] = assay: as §1, with “spleen” for “adipose tissue”, “acute” for “chronic”, “8” for “70”; assay type: functional; procedure, shortened: as §2

Compound	Activity (Trypanosoma cruzi [1])	IC50 (Trypanosoma cruzi [2])	Activity (Trypanosoma cruzi [3])	Activity (Trypanosoma cruzi [4])	selectivity ratio [5]	Activity [6]	IC50 (Vero)	Activity (Trypanosoma cruzi [7])	selectivity ratio [8]	Activity (Trypanosoma cruzi [9])	Activity (Trypanosoma cruzi [10])	Activity [11]	Activity (Trypanosoma cruzi [12])	Activity (Trypanosoma cruzi [13])	IC50 (Trypanosoma cruzi [14])	Activity (Trypanosoma cruzi [15])	Activity (Trypanosoma cruzi [16])
O=C(CCN1CCN(c2ccc(Cl)cc2)CC1)c1ccc(O)cc1	63%	0.7 µM	63%	63%	8.6	<= 10%	104 µM	63%	9.8	Active	Active	<= 30%	20%	Active	3 µM	50%	50%
O=C(Cn1ccnc1[N+](=O)[O-])NCc1ccccc1 [BENZNIDAZOLE]	38%	6.2 µM	38%	38%	> 13.1	> 40%	> 200 µM	38%	> 7.9	Active	Active	<= 30%	40%	Active	3.9 µM	25%	25%
O=C(CCN1CCN(c2ccc(C(F)(F)F)cc2)CC1)c1ccc(O)cc1	50%	0.9 µM	50%	50%	8.5	> 40%	107 µM	50%	7.2	Active	Active	<= 30%	30%	Active	3.9 µM	13%	13%
